Screens from PubChem.
Hits are enriched below; roughly 2.2% of the tested compounds scored in any of these assays.
HCV core dimer – blocks dimerization of HCV core protein; AID 1899; TR-FRET GST/Flag-core106 dimerization, 1536-well; hit rate 0.33% among 300,000; inhibition, % at 5 µM;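 active = inhibition above the mean of all tested compounds plus 3 SD, set per screening campaign, cut at about 45% in these data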
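System: GST-tagged and Flag-tagged HCV core protein residues 1-106 / Input: core106 proteins, GST 13.5 nM and Flag 17 nM / Buffer or medium: KF-containing HEPES buffer, pH 7.45, DTT, CHAPS, BSA / Probe or stimulus: Eu-anti-GST and XL665-anti-Flag labelled anti-tag antibodies / Schedule: 4 h, 22.5 °C incubation / Technique: TR-FRET 671 and 617 nm emission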
GPR7 antag – antagonists of human GPR7 (neuropeptides B/W receptor 1); hit rate 1.1% among 290,000; GPR7-expressing cells, fluorescence antagonist assay; inhibition, % at 4.4 µM; in the data active = inhibition above about 16%, passing the limit was not always enough;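 note: cells stimulated with the agonist NPW; 0% = agonist with vehicle and 100% = vehicle without agonist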
Target sequence (P48145 whole entry, looked up): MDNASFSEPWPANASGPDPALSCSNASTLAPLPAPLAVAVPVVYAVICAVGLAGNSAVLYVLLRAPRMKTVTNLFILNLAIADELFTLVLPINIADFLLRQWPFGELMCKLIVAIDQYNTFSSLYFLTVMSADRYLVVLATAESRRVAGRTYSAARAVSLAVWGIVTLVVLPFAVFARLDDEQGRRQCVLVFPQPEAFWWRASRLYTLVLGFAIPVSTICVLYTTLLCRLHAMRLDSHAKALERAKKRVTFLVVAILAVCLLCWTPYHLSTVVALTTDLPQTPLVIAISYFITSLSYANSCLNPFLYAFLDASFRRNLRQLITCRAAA
GRK2 inh – human GRK2 inhibition via aptamer displacement; P25098; bead flow cytometry, FAM-aptamer displacement from GRK2; inhibition of aptamer binding, % at 10 µM; hit rate 0.59% among 330,000;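 active = inhibition of aptamer binding above 40%, roughly 3 SD of noise, on plates passing a quality check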;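 note: median bead fluorescence of bound FAM aptamer so fluorescent compounds give negative values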
DAGLB inhibitor – diacylglycerol lipase beta (human) inhibition; AID 504411; inhibition, % at 5.17 µM; HEK293T DAGLB membrane lysate, EnzChek fluorogenic substrate; Q8NCG7; hit rate 0.059% among 340,000; in the data active = inhibition above about 34%;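 note: 0% = enzyme with vehicle and 100% = wells lacking enzyme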
NS3 helicase inh – inhibitors of Hepatitis C virus NS3 helicase | NS3 helicase DNA unwinding, Cy5 molecular beacon fluorescence | inhibition, % at 10.9 µM | hit rate 0.56% among 290,000;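 active = inhibition above the mean of all tested compounds plus 3 SD, set per campaign, cut at about 35% in these data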;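 note: 0% = DMSO wells and 100% = thioflavine S control wells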
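System: Hepatitis C virus NS3 helicase domain fragment enzyme | Reagent: Annealed dual-labelled DNA beacon duplex, ATP-started | Compound dosing: 10.9 µM single point, 0.8% DMSO | Incubation: 1 h reaction at 25 °C, ATP-initiated | Technique: Cy5 fluorescence | Evaluation: Percent inhibition from t60/t0 fluorescence ratio | Benchmarks: Low DMSO, high thioflavine S at 110 µM | Replication: Singlicate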
FID counter – displaces DNA intercalator in HCV helicase counter-screen; hit rate 0.17% among 290,000; AID 1845; DNA fluorescent intercalator displacement, fluorescence; inhibition, % at 7.9 µM; in the data active = inhibition above about 37%;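 note: 0% = vehicle and 100% = reference compound; higher means more ethidium bromide displaced from hairpin DNA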
GPR7 antag cf – human GPR7 antagonism, confirmation assay | shares compounds with GPR7 antag | GPR7-expressing cells, calcium fluorescence antagonist mode | inhibition, % at 4.4 µM | hit rate 52% among 2,400 | AID 1952; in the data active = inhibition above about 24%;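 note: stimulated with the GPR7 agonist NPW; 0% = agonist plus vehicle and 100% = vehicle alone without agonist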
MCHR1 antagonist – counter-screen for GPR7 antagonists: antagonists of human MCHR1; shares compounds with GPR7 antag; MCHR1-expressing cells, fluorescence antagonist assay; inhibition, % at 4.4 µM; hit rate 62% among 2,400; AID 2148; in the data active = inhibition above about 22%;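 note: 0% = vehicle with agonist and 100% = vehicle without agonist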
Starred values were filed as active, the others as inactive; · = not tested or not shown.

SMILES | HCV core dimer | GPR7 antag | GRK2 inh | DAGLB inhibitor | NS3 helicase inh | FID counter | GPR7 antag cf | MCHR1 antagonist
COCCNC(=O)Cn1c(=O)n(CCCCCC(=O)NCc2ccc3c(c2)OCO3)c(=O)c2sccc21 | 0.3 | 29.4* | 0.0 | · | 2.7 | -20.0 | -6.6 | -3.5
O=C(NC1CCCCCCC1)C1c2ccccc2C(=O)N1Cc1ccco1 (centres undefined) | -7.8 | 39.4* | 0.0 | -1.5 | -3.9 | -17.4 | 25.3* | 16.8
COc1ccc(CNS(=O)(=O)c2ccc(S(=O)(=O)NC3CC3)cc2)cc1 | -6.3 | 27.4* | 4.0 | -2.0 | -6.5 | -5.9 | 4.5 | 2.1
CN(C)S(=O)(=O)Oc1ccsc1C(=O)Nc1ccc(Cl)c(Cl)c1 | -3.3 | 27.8* | 1.0 | -7.8 | -5.5 | 10.3 | 21.4 | 58.1*
COC(=O)c1ccc(C(=O)OC)c(NC(=O)COC(=O)CC2CC3CCC2C3)c1 (centres undefined) | 8.5 | 0.9 | 0.0 | -4.4 | 1.1 | -4.0 | · | ·
Cc1ccc(C)c(N2CCN(C(=O)C3CCN(S(=O)(=O)c4c(C)noc4C)CC3)CC2)c1 | -0.1 | 32.2* | 2.0 | 0.5 | 20.5 | -54.2 | 21.5 | 47.4*
Cc1c(C(=O)N2CCN(c3ccccc3)CC2)sc2ncnc(N3CCN(c4ccccn4)CC3)c12 | 5.5 | 5.1 | 0.0 | 0.5 | -0.5 | -17.9 | · | ·
COC(=O)C1CCN(S(=O)(=O)CCNC(=O)c2ccccc2)CC1 | · | · | · | -2.2 | · | · | · | ·
COC(/C(=N/O)c1ccc(Cl)cc1)c1ccccc1 (centres undefined) | -11.7 | -3.2 | 2.0 | -7.3 | 6.4 | -3.1 | · | ·
COC(=O)c1ccc2cn[nH]c2c1 | · | · | · | -3.6 | · | · | · | ·
COc1ccccc1N1CCN(C(=O)CSc2ncnc3scc(-c4ccccc4)c23)CC1 | -1.2 | -0.6 | 0.0 | -10.1 | -8.2 | -30.4 | · | ·
COC(=O)C1=C(C)Nc2nc(SCc3ccccc3)[nH]c(=O)c2C1c1cccs1 (centres undefined) | 28.4 | 33.4* | 4.0 | 2.6 | 6.9 | -15.8 | 17.2 | 34.0*
C=CCC1(CC=C)CCCN1C(=O)c1cc(COc2cncc(Cl)c2)on1 | 6.5 | 38.2* | 0.0 | -11.0 | -0.6 | -46.4 | 28.3* | 51.6*
CCOC(=O)c1c(NC(=O)CSc2ncccn2)sc2c1CCN(Cc1ccccc1)C2 | · | 26.9* | · | -0.3 | -80.4 | 11.7 | 21.7 | 50.7*
N#Cc1ccc(CN2CCN(C(=O)CCNS(=O)(=O)c3ccc(F)c(Cl)c3)CC2)cc1 | · | · | 2.0 | -1.9 | · | · | · | ·
O=C(CSc1ncnc2scc(-c3ccccc3)c12)N1CCN(c2ccccc2F)CC1 | 15.3 | 26.7* | 2.0 | -12.2 | 1.1 | -10.7 | 25.2* | 33.6*
O=C(CN1C(=O)COc2ccccc21)N1CCOCC1 | 4.4 | 32.0* | 4.0 | -0.4 | 15.3 | 7.4 | -2.8 | -1.0
CCOC(Cn1ccc(=O)[nH]c1=O)OCC | -1.1 | 27.2* | 0.0 | 1.6 | -5.1 | -0.2 | 0.3 | 13.6
O=C(Nc1ccc(Cl)c(Cl)c1)Nc1ccon1 | -1.7 | 35.2* | 2.0 | 1.7 | 8.0 | 2.1 | 34.8* | 65.1*
COc1cc(/C=C2\C(=N)N3N=C(S(C)(=O)=O)SC3=NC2=O)cc(OC)c1OCCOc1cccc(C)c1 | 14.3 | 27.6 | 1.0 | 1.3 | 34.6 | -5.7 | · | ·
CCOC(=O)c1ccc(Nc2ncnc3nc[nH]c23)cc1 | 0.4 | 2.6 | 1.0 | 0.2 | 1.6 | -6.8 | · | ·
O=C(Nc1ccc(F)cc1F)NC1CCN(S(=O)(=O)c2ccc(F)cc2)CC1 | -4.8 | 37.0* | 1.0 | -4.6 | 0.3 | -7.3 | 18.0 | 6.1
O=C(COC(=O)c1cc(Cl)ccc1O)NCC1CCCO1 (centres undefined) | 0.8 | · | 0.0 | 1.6 | · | · | · | ·
CCCCCNC(=O)c1cn(CC)c2cc(N3CCN(C)CC3)c(F)cc2c1=O | -10.0 | 17.4 | 0.0 | 0.5 | -32.4 | 14.6 | · | ·
Cc1cccc2c(=O)n(C(=O)c3ccccc3)c(N)nc12 | · | · | · | -2.3 | · | · | · | ·
SMILES | HCV core dimer | GPR7 antag | GRK2 inh | DAGLB inhibitor | NS3 helicase inh | FID counter | GPR7 antag cf | MCHR1 antagonist
COc1cccc(NC(=O)CN(C)C(=O)c2cc(-c3ccco3)nc3ccccc23)c1 | 18.1 | · | 5.0 | 1.7 | · | · | · | ·
COc1ccc(/C=C2\CCc3ccccc3C2=O)cc1O | 16.5 | 25.3* | 1.0 | 0.9 | -11.0 | -14.1 | 29.6* | 33.7*
CC(C)[C@@H]1CC[C@@H](C)C[C@H]1OC(=O)C[n+]1cc(-c2ccc(Cl)cc2)n2c1CCCCC2 | -4.4 | 58.2* | 0.0 | 6.8 | -65.9 | 19.6 | 64.9* | 83.5*
c1ccc(COc2ccc(Nc3ncnc4nc[nH]c34)cc2)cc1 | -1.4 | 33.8* | 0.0 | 4.9 | -8.1 | -2.1 | -18.8 | 22.5*
Cc1ccccc1-c1cc(C(=O)NCc2ccco2)nn1CC1CC(c2cccc([N+](=O)[O-])c2)=NO1 (centres undefined) | · | · | 3.0 | 0.1 | · | · | · | ·
O=C(CCNC(=O)C1CCN(S(=O)(=O)c2ccc(F)cc2)CC1)NCc1cccnc1 | 4.4 | -3.5 | 1.0 | 2.4 | 11.3 | -11.4 | · | ·
O=C(c1ccccc1)N(NC(=O)C(O)(c1ccccc1)c1ccccc1)c1cccc(F)c1 | -1.9 | 37.0* | 0.0 | -1.2 | -19.0 | -13.2 | 14.8 | 64.1*
COC(=O)Nc1nnc(/C=C/c2ccc(OC)cc2)s1 | -1.9 | 24.3* | 1.0 | 0.4 | 15.2 | -7.6 | 20.2 | 11.4
CCCCn1c(NC(=O)CC)c(C#N)c2nc3ccccc3nc21 | 0.4 | -1.2 | 0.0 | -4.9 | 10.2 | -1.2 | · | ·
Nc1nc(SCC(=O)Nc2ccccc2C(F)(F)F)[nH]c(=O)c1-c1ccccc1 | -3.0 | -1.6 | 6.0 | 0.9 | -13.8 | -1.7 | · | ·
O=C(O)COn1c(-c2ccccc2)nc2ccc([N+](=O)[O-])cc21 | -2.0 | 30.9* | 5.0 | 1.3 | 2.1 | 7.0 | 1.5 | 15.9
O=C(NCc1ccco1)C1Cc2ccccc2CN1C(=O)c1ccco1 (centres undefined) | 16.2 | -9.5 | 0.0 | -1.1 | 10.7 | -5.6 | · | ·
CC(NCc1cc(Br)ccc1OCC(=O)NCc1ccccc1)c1ccccc1 (centres undefined) | -1.3 | 29.8* | 0.0 | -2.8 | -39.2 | 10.3 | 34.0* | 39.5*
CCOC(=O)C1CCN(c2ncnc3c2nnn3Cc2ccccc2Cl)CC1 | -1.5 | 21.6* | 0.0 | -7.9 | -2.0 | -20.6 | 26.5* | 28.6*
O=C1Cc2cccc(=O)c(O)c2C(=O)O1 | · | · | · | -2.5 | · | · | · | ·
